From PubChem
This is a sample that favours compounds with a hit; in the whole collection about 1.7% have one here.
CAL PDZ FP-1 – untagged CAL PDZ binding inhibitors, primary screen, biochemical, fluorescence polarization, HTS; purified CAL PDZ, TMR-peptide fluorescence polarization, 1 h; inhibition, % at 24.9 µM; 0.92% of 300,000 active;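 active means mean inhibition of at least 30% with at least half of replicates also reaching 30%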
CAL PDZ FP-2 – CAL PDZ peptide-binding inhibitors, primary screen, biochemical, fluorescence polarization, Cer-tagged CAL PDZ, HTS. inhibition, % at 20 µM. AID 504414, 2011. 0.02% of 330,000 active. Golgi-associated PDZ and coiled-coil motif-containing protein (Homo sapiens), Q9HD26. purified CAL PDZ, TMR-peptide fluorescence polarization, 1 h;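 active means highest replicate inhibition of at least 40%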
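System: purified tagged CAL PDZ domain construct (CerCALP). Schedule: 1 h incubation at room temperature before polarization reading. Medium: 25 mM sodium phosphate pH 7.4, 150 mM NaCl, TCEP, IgG, Thesit. Read-out: percent inhibition from loss of millipolarization. Measured by: FP readout, S and P plane fluorescence. Probe or stimulus: fluorescent TMR peptide probe.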
Rce1 inhib – yeast Rce1p protease inhibitors, primary screen, biochemical, fluorescence, cell-free homogeneous; CAAX prenyl protease 2 (Saccharomyces cerevisiae (strain ATCC 204508 / S288c)), Q03530; yeast membranes, quenched prenylated peptide cleavage fluorescence; calls only; 0.27% of 290,000 active;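 active means fall in fluorescence gain of 50% or more versus controls, with final raw signal at or below 3038400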
Target sequence (Q03530 whole entry, looked up): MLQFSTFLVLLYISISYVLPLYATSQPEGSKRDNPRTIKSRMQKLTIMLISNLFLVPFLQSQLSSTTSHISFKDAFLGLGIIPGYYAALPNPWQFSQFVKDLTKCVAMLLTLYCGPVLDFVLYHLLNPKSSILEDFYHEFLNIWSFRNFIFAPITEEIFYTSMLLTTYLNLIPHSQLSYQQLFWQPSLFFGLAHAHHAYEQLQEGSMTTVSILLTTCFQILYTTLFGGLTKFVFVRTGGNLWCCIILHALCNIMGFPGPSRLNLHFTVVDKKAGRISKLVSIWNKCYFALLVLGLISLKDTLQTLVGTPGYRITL
AI-2 QS mod – Vibrio harveyi AI-2 quorum sensing modulators, primary screen, JMH597 strain, luminescence/OD600 ratio; Vibrio harveyi JMH597 AI-2 luminescence/OD600 ratio, 9 h; active compounds read low; strain lacks LuxN and CqsS sensors; 0 = neutral-control median; activity change, % at 7.5 µM; 0.4% of 300,000 active; in the data active means activity change below about -75%, passing the limit was not always enough;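 further: luminescence divided by OD600 gain over 9 h not by final OD600 alone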
ARNT-TACC3 inh – disruptors of ARNT/TACC3 protein interaction, primary screen, biochemical, AlphaScreen, single concentration; AlphaScreen His-ARNT PAS-B/GST-TACC3 binding, luminescence; TACC3 fragment carries E629A point mutation; inhibition, % at 9.99 µM; 0.66% of 390,000 active; AID 623870, 2012;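 active means mean inhibition of replicates at least 50% and at least half of replicates each reaching 50%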
Large screens that a line does not name were inactive.

COc1ccc(OC)c(Cc2nnc(CCC(=O)N3CCN(C4CCCC4)CC3)o2)c1	Rce1 inhib active
CN1OC[C@@H]2CN(Cc3cc(Cl)cc(Cl)c3)[C@H](c3cccc(Br)c3)C[C@@H]21	none (no result: Rce1 inhib, AI-2 QS mod)
CCOCCCNC(=O)CCCOc1ccccc1	CAL PDZ FP-1 70
O=C(O)c1ccc(N2CCN(C(c3ccccc3)c3ccccc3)CC2)c([N+](=O)[O-])c1	none (no result: CAL PDZ FP-2)
CO[C@H]1CN(C)C(=O)c2ccc(NC(=O)Nc3cc(F)ccc3F)cc2OC[C@H](C)N(C(=O)c2ccccn2)C[C@H]1C	none (no result: CAL PDZ FP-1, CAL PDZ FP-2, Rce1 inhib, AI-2 QS mod)
Cc1[nH]c(=O)[nH]c(=O)c1/C=N/NC(=O)[C@H](C)N	ARNT-TACC3 inh 47
Cc1ccc(NC(=O)C(SCC(=O)O)c2ccccc2)cc1C (centres undefined)	CAL PDZ FP-1 69
Fc1ccc(CSc2nnc(-c3ccco3)o2)cc1	AI-2 QS mod inconclusive
Cc1nn(C)c(C)c1NC(=S)Nc1ccc(S(=O)(=O)Nc2ncccn2)cc1	CAL PDZ FP-1 39.1
COc1ccccc1NC(=O)N1CCc2c([nH]c3ccccc23)C1C(F)(F)F (centres undefined)	none (no result: Rce1 inhib)
O=C(/C(=C/O)N=Nc1ccccc1)c1cccs1	none
COc1ccccc1C(=O)N/N=C(\C)CC(=O)Nc1ccccn1	none (no result: CAL PDZ FP-1)
COC(=O)c1sc(NC(=S)NC(=O)c2cccc(Br)c2)nc1C	none (no result: CAL PDZ FP-1, Rce1 inhib, AI-2 QS mod)
Cc1cccc(NC(=O)Cn2cnc3c(oc4ccccc43)c2=O)c1C	CAL PDZ FP-2 62
Cc1ccc(NC(=O)CN2C(=O)NC3(CCc4ccccc43)C2=O)cc1Cl (centres undefined)	AI-2 QS mod -90
O=c1[nH]cccc1-c1nc2ccccc2n1Cc1cccc(Cl)c1	Rce1 inhib active
COc1ccc(OC)c(NC(=O)CN2C(=O)NC3(CCOc4ccccc43)C2=O)c1 (centres undefined)	CAL PDZ FP-1 38 (no result: CAL PDZ FP-2)
CC(C)C[C@H](NC(=O)c1nc[nH]c1C(=O)N1CCNCC1)C(=O)OCc1ccccc1	Rce1 inhib active
CN1C(C)(C)CC(=NOC(=O)c2ccccc2)CC1(C)C	CAL PDZ FP-1 62
Oc1c(N=NC(=S)Nc2ccccc2F)c2ccccc2n1Cc1ccccc1F	Rce1 inhib active
CC(=O)NC(c1ccc(C)cc1)c1cc(Cl)c2cccnc2c1O (centres undefined)	none
CCSc1nnc(NC(=O)/C=C/c2ccco2)s1	none (no result: Rce1 inhib)
CCS(=O)(=O)N1CCC(C(=O)Nc2cccc(C(C)=O)c2)CC1	none
O=C(CN1C(=O)NC2(CCCCC2)C1=O)Nc1ccc(N2CCOCC2)cc1	none
C#CCOCCOCCOCCNc1nc(N2CCN(C(=O)CCCCCCCCCCNC(=O)[C@H]([C@@H](C)CC)n3cc(CCCCCN)nn3)CC2)nc(N2CCN(C(=O)CCCCCCCCCCNC(=O)[C@H](CCCCN)n3cc(CCCC(=O)O)nn3)CC2)n1	none (no result: Rce1 inhib, AI-2 QS mod)
O=C(Cn1c(=O)oc2cc(S(=O)(=O)N3CCCC3)ccc21)Nc1ccccc1Br	CAL PDZ FP-1 61
C[C@@H]1CN([C@@H](C)CO)C(=O)c2cc(Br)cnc2O[C@@H]1CN(C)S(=O)(=O)c1ccccc1	none (no result: CAL PDZ FP-1, CAL PDZ FP-2, Rce1 inhib, AI-2 QS mod)
O=C(CNC(=O)c1ccccc1)OCC(=O)c1ccccc1Cl	CAL PDZ FP-1 49
CN(Cc1ccccc1Cl)C(=O)C1CC(=O)N(c2ccc3c(c2)OCCO3)C1 (centres undefined)	none (no result: Rce1 inhib, AI-2 QS mod)
CN(C)Cc1cn(CC[C@@H]2CC[C@@H](NS(=O)(=O)c3ccc(-c4ccccc4)cc3)[C@@H](CO)O2)nn1	none (no result: CAL PDZ FP-1, CAL PDZ FP-2, Rce1 inhib, AI-2 QS mod)
Cc1ccc(Sc2ccc(/C=N/O)cc2[N+](=O)[O-])cc1	AI-2 QS mod -76.3
Cc1nc2c(=O)[nH]c(=S)[nH]c2[nH]c1=O	ARNT-TACC3 inh 35 (no result: Rce1 inhib, AI-2 QS mod)
CN(C)CCN(C(=O)c1ccc2ccccc2c1)c1nc2ccc(F)cc2s1	Rce1 inhib active
Cc1ccc(S(=O)(=O)N(C)C[C@H]2Oc3c(NC(=O)Nc4c(C)noc4C)cccc3C(=O)N([C@H](C)CO)C[C@H]2C)cc1	none (no result: CAL PDZ FP-1, CAL PDZ FP-2, Rce1 inhib, AI-2 QS mod)
